Measurements reported in ChEMBL document CHEMBL1132256, “Structure-activity relationships for substituted bis(acridine-4-carboxamides): a new class of anticancer agents” (J Med Chem, 1999).
pIC50: −log10 of the molar value.

Experiments:
P388 = test: Inhibitory activity against Murine […]; type: functional, cell-based; conditions: Mus musculus
Summary of the method: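 Murine P388 leukemia cells seeded at 4.5 × 10^3 cells/well, cultured 3 days with drug; growth measured by [3H]TdR uptake. IC50 = drug concentration (nM) reducing cell number to 50% of controls. Independent assays in duplicate, CV ca. 25%.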

Jurkat [1] = test: Ratio of inhibitory activity against doxorubicin resistant jurkat cells to inhibitory activity against wild type human jurkat cells; type: functional
Summary of the method: (§1)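 Wild-type Jurkat (JLC) and its amsacrine-resistant (JLA) or doxorubicin-resistant (JLD) sublines each seeded at 3.75 × 10^3 cells/well, 4 days with drug, sulforhodamine read-out. IC50 (nM) for 50% of control cell number; ratio = resistant-line IC50 divided by JLC IC50. Duplicate assays, CV ca. 25%.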

Jurkat [2] = test: Concentration required to inhibit 50% growth of human Jurkat cells; type: functional, cell-based
Summary of the method: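 Jurkat leukemia (JLC) cells seeded at 3.75 × 10^3 cells/well and exposed to drug for 4 days; growth measured by sulforhodamine assay. IC50 = drug concentration (nM) reducing cell number to 50% of control cultures. Independent assays in duplicate, coefficients of variation ca. 25%.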

[3] = system: Lewis lung carcinoma cell line; test: Inhibitory activity of tested against Murine Lewis lung carcinoma; type: functional, cell-based; conditions: Mus musculus
Summary of the method: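 Lewis lung carcinoma (LLTC) cells at 10^3 cells/well, 4-day continuous drug exposure, growth read by sulforhodamine assay. IC50 (nM) = concentration giving 50% of control cell number. Duplicate independent assays, CV ca. 25%.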

Jurkat [4] = test: Ratio of inhibitory activity against amsacrine resistant jurkat cells to inhibitory activity against wild type human jurkat cells; type: functional; summary of the method: as §1
MCF7 = test: inhibitory activity against multi drug resistant MCF cell line.; type: functional; conditions: Homo sapiens, in the assay text read “MCF7 cell line” for “multi drug resistant MCF cell line”
Summary of the method: (§2)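 Tested in the NCI human cell line panel. GI50 = drug concentration (nM) giving growth inhibition to 50% of controls; values below 10 nM were taken as 10 nM in calculations.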

SK-OV-3 = test: inhibitory activity against ovarian carcinoma SKOV3 cell line.; type: functional; conditions: Homo sapiens; summary of the method: as §2
CAKI-1 = test: inhibitory activity against renal tumor […] cell line.; type: functional; conditions: Homo sapiens; summary of the method: as §2
NCI/ADR-RES = test: inhibitory activity against multi drug resistant NCI/ADR cell line.; type: functional; conditions: Homo sapiens; summary of the method: as §2
HCT-116 = test: inhibitory activity against colon HCT116 cell line.; type: functional; conditions: Homo sapiens; summary of the method: as §2
HT-29 = test: inhibitory activity against colon HT-29 cell line.; type: functional; conditions: Homo sapiens; summary of the method: as §2

| SMILES | pIC50 (P388) | Ratio (Jurkat [1]) | pIC50 (Jurkat [2]) | pIC50 [3] | Ratio (Jurkat [4]) | GI50 (MCF7) [nM] | GI50 (SK-OV-3) [nM] | GI50 (CAKI-1) [nM] | GI50 (NCI/ADR-RES) [nM] | GI50 (HCT-116) [nM] | GI50 (HT-29) [nM] |
| --- | --- | --- | --- | --- | --- | --- | --- | --- | --- | --- | --- |
| Cc1cccc2cc3c(Cl)ccc(C(=O)NCCCN(C)CCCNC(=O)c4ccc(Cl)c5cc6cccc(C)c6nc45)c3nc12 | 7.32 | 0.6 | 7.92 | 8.22 | 0.3 | – | – | – | – | – | – |
| CN(CCCNC(=O)c1cccc2cc3cc(Cl)ccc3nc12)CCCNC(=O)c1cccc2cc3cc(Cl)ccc3nc12 | 6.77 | 0.9 | 6.87 | 7.34 | 0.8 | – | – | – | – | – | – |
| CC(C)c1ccc2nc3c(C(=O)NCCCN(C)CCCNC(=O)c4cccc5cc6cc(C(C)C)ccc6nc45)cccc3cc2c1 | 5.84 | 1.1 | 5.68 | 5.68 | 1.1 | – | – | – | – | – | – |
| CCc1ccc2nc3c(C(=O)NCCCN(C)CCCNC(=O)c4cccc5cc6cc(CC)ccc6nc45)cccc3cc2c1 | 5.97 | 1.4 | 5.79 | 6.11 | 0.9 | – | – | – | – | – | – |
| COc1ccc2cc3cccc(C(=O)NCCCN(C)CCCNC(=O)c4cccc5cc6ccc(OC)cc6nc45)c3nc2c1 | 7.12 | 0.8 | 7.29 | 7.70 | 0.5 | – | – | – | – | – | – |
| CN(CCCNC(=O)c1cccc2cc3ccc(F)cc3nc12)CCCNC(=O)c1cccc2cc3ccc(F)cc3nc12 | 7.62 | 0.9 | 7.28 | 7.70 | 0.6 | – | – | – | – | – | – |
| Cc1ccc2cc3cccc(C(=O)NCCCN(C)CCCNC(=O)c4cccc5cc6ccc(C)cc6nc45)c3nc2c1 | 6.46 | 0.9 | 6.75 | 7.25 | 0.7 | 530 | 3040 | 669 | 407 | 130 | 62 |
| CN(CCCNC(=O)c1cccc2cc3cc(F)ccc3nc12)CCCNC(=O)c1cccc2cc3cc(F)ccc3nc12 | 6.85 | 0.8 | 7.02 | 7.49 | 0.6 | – | – | – | – | – | – |
| CN(CCCNC(=O)c1cccc2cc3cc(N(C)C)ccc3nc12)CCCNC(=O)c1cccc2cc3cc(N(C)C)ccc3nc12 | 6.01 | 0.9 | 6.12 | 6.74 | 1 | – | – | – | – | – | – |
| Cc1cc(C)c2nc3c(C(=O)NCCCN(C)CCCNC(=O)c4cccc5cc6cc(C)cc(C)c6nc45)cccc3cc2c1 | 6.68 | 0.8 | 6.98 | 7.70 | 0.5 | – | – | – | – | – | – |
| CN(CCCNC(=O)c1cc(Cl)cc2cc3ccccc3nc12)CCCNC(=O)c1cc(Cl)cc2cc3ccccc3nc12 | 6.95 | 0.9 | 7.34 | 8.23 | 0.7 | – | – | – | – | – | – |
| CN(CCCNC(=O)c1cccc2cc3cc(Br)ccc3nc12)CCCNC(=O)c1cccc2cc3cc(Br)ccc3nc12 | 6.65 | 0.9 | 6.65 | 7.46 | 0.7 | – | – | – | – | – | – |
| CN(CCCNC(=O)c1cccc2cc3ccc(Br)cc3nc12)CCCNC(=O)c1cccc2cc3ccc(Br)cc3nc12 | 7.31 | 0.9 | 7.24 | 7.74 | 0.6 | – | – | – | – | – | – |
| CN(CCCNC(=O)c1cccc2cc3ccc(C(F)(F)F)cc3nc12)CCCNC(=O)c1cccc2cc3ccc(C(F)(F)F)cc3nc12 | 5.02 | 1.1 | 6.45 | 6.80 | 0.6 | – | – | – | – | – | – |
| Cc1cccc2cc3cccc(C(=O)NCCCN(C)CCCNC(=O)c4cccc5cc6cccc(C)c6nc45)c3nc12 | 7.64 | 0.7 | 7.96 | 8.74 | 0.4 | < 10 | 87 | < 10 | 116 | < 10 | < 10 |
| Cc1cc(C(=O)NCCCN(C)CCCNC(=O)c2cc(C)cc3cc4ccccc4nc23)c2nc3ccccc3cc2c1 | 6.66 | 1.1 | 6.59 | 7.17 | 0.7 | 546 | 460 | 247 | 657 | < 10 | 265 |
| CC(C)c1cccc2cc3cccc(C(=O)NCCCN(C)CCCNC(=O)c4cccc5cc6cccc(C(C)C)c6nc45)c3nc12 | 5.56 | 1.1 | 5.68 | 5.98 | 0.9 | – | – | – | – | – | – |
| CN(CCCNC(=O)c1cccc2cc3cc(C(C)(C)C)ccc3nc12)CCCNC(=O)c1cccc2cc3cc(C(C)(C)C)ccc3nc12 | 5.75 | 1.1 | 5.97 | 5.85 | 1.1 | – | – | – | – | – | – |
| CN(CCCNC(=O)c1cccc2cc3ccc(N(C)C)cc3nc12)CCCNC(=O)c1cccc2cc3ccc(N(C)C)cc3nc12 | 6.12 | 0.6 | 6.65 | 6.49 | 0.3 | – | – | – | – | – | – |
| CN(CCCNC(=O)c1cccc2cc3cc(-c4ccccc4)ccc3nc12)CCCNC(=O)c1cccc2cc3cc(-c4ccccc4)ccc3nc12 | 6.15 | 1.1 | 5.99 | 6.21 | 1 | – | – | – | – | – | – |
| COc1ccc2nc3c(C(=O)NCCCN(C)CCCNC(=O)c4cccc5cc6cc(OC)ccc6nc45)cccc3cc2c1 | 6.88 | 1.1 | 6.83 | 7.70 | 0.7 | – | – | – | – | – | – |
| CN(CCCNC(=O)c1cccc2cc3cccc(N(C)C)c3nc12)CCCNC(=O)c1cccc2cc3cccc(N(C)C)c3nc12 | 5.67 | 0.9 | 6.74 | 6.17 | 0.7 | – | – | – | – | – | – |
| COc1cccc2cc3cccc(C(=O)NCCCN(C)CCCNC(=O)c4cccc5cc6cccc(OC)c6nc45)c3nc12 | 6.37 | 0.8 | 6.46 | 6.77 | 0.5 | 394 | 12000 | 1490 | 1390 | 330 | 103 |
| Cc1ccc(C(=O)NCCCN(C)CCCNC(=O)c2ccc(C)c3cc4cccc(C)c4nc23)c2nc3c(C)cccc3cc12 | 7.68 | 0.7 | 8.41 | 8.85 | 0.3 | – | – | – | – | – | – |
| CN(CCCNC(=O)c1ccc(Cl)c2cc3ccccc3nc12)CCCNC(=O)c1ccc(Cl)c2cc3ccccc3nc12 | 6.40 | 1 | 6.90 | 7.38 | 0.6 | – | – | – | – | – | – |
| Cc1ccc(Cl)c2cc3cccc(C(=O)NCCCN(C)CCCNC(=O)c4cccc5cc6c(Cl)ccc(C)c6nc45)c3nc12 | 7.39 | 0.7 | 7.70 | 8.06 | 0.5 | – | – | – | – | – | – |
| COc1cc(NS(C)(=O)=O)ccc1Nc1c2ccccc2nc2ccccc12 [AMSACRINE] | – | 74 | – | 7.92 | 85 | – | – | – | – | – | – |
| COc1cccc2c1C(=O)c1c(O)c3c(c(O)c1C2=O)C[C@@](O)(C(=O)CO)C[C@@H]3O[C@H]1C[C@H](N)[C@H](O)[C@H](C)O1 [DOXORUBICIN] | 7.51 | 13 | – | 7.66 | 4.4 | – | – | – | – | – | – |
